According to publication PMC12166256 (Clinical Pharmacology and Therapeutics, 2025):
pIC50: −log10 of the molar value.

Experiments:
sTNFα = sTNFα (Homo sapiens, UniProt P01375); assay: sTNFα target occupancy, ex vivo zymosan stimulation of blood, ELISA; assay type: in vivo
Summary of the method: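 Blood came from the 400 and 600 mg single-dose cohorts (pre-dose and 3 h post-dose) and all multiple-dose cohorts (pre-dose Day 1; pre-dose and 3 h Day 14). It was stimulated ex vivo with zymosan. ELISA measured total and compound-occupied TNFα to derive percent occupancy and percent change from baseline, summarised descriptively by group and time point.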

TNFα = settings: in vitro; cited from earlier work
P-glycoprotein (P-gp) = settings: in vitro studies; cited from earlier work
TNF = settings: read-out: 50% inhibitory concentration [IC50], TNF inhibition; in vitro; cited from earlier work

Chain of sTNFα (P01375 77-233 limits assumed): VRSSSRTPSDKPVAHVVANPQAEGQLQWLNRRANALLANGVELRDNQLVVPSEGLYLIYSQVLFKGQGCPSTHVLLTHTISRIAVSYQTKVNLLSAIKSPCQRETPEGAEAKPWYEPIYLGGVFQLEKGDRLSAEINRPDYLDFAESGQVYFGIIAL

sTNFα occupancy, mean (sTNFα; MAD 100 mg BID, D14 0 h): 103.1% | sTNFα occupancy, median (sTNFα; MAD 100 mg BID, D14 0 h): 104.0% | sTNFα occupancy, mean (sTNFα; MAD 100 mg BID, D14 3 h): 104.9% | sTNFα occupancy, median (sTNFα; MAD 100 mg BID, D14 3 h): 105.3% | sTNFα occupancy, mean (sTNFα; MAD 100 mg QD, D14 0 h): 95.0% | sTNFα occupancy, median (sTNFα; MAD 100 mg QD, D14 0 h): 96.8% | sTNFα occupancy, mean (sTNFα; MAD 100 mg QD, D14 3 h): 97.2% | sTNFα occupancy, median (sTNFα; MAD 100 mg QD, D14 3 h): 98.4% | sTNFα occupancy, mean (sTNFα; MAD 200 mg BID, D14 0 h): 101.1% | sTNFα occupancy, median (sTNFα; MAD 200 mg BID, D14 0 h): 101.8% | sTNFα occupancy, mean (sTNFα; MAD 200 mg BID, D14 3 h): 105.2% | sTNFα occupancy, median (sTNFα; MAD 200 mg BID, D14 3 h): 106.6% | sTNFα occupancy, mean (sTNFα; MAD 300 mg BID, D14 0 h): 101.3% | sTNFα occupancy, median (sTNFα; MAD 300 mg BID, D14 0 h): 101.8% | sTNFα occupancy, mean (sTNFα; MAD 300 mg BID, D14 3 h): 99.8% | sTNFα occupancy, median (sTNFα; MAD 300 mg BID, D14 3 h): 102.8% | sTNFα target occupancy (sTNFα; SAD 400 mg and 600 mg cohorts, 3 hours after dosing): ~ 100% | sTNFα occupancy, mean (sTNFα; SAD 400 mg, D1 3 h): 102.2% | sTNFα occupancy, median (sTNFα; SAD 400 mg, D1 3 h): 105.3% | sTNFα occupancy, mean (sTNFα; SAD 600 mg, D1 3 h): 109.3% | sTNFα occupancy, median (sTNFα; SAD 600 mg, D1 3 h): 109.2%
SMILES: CN1C(=O)c2cccc(OC(F)F)c2[C@H]2C[C@@H]1c1nc3ccc(-c4cnc(C5(N)CCC5)nc4)cc3n12 [Balinatunfib]
concentration leading to 90% occupancy of TNFα [OCC90] (TNFα): 16 nM | active transport by P-glycoprotein (P-gp) (P-glycoprotein (P-gp)): substrate | pIC50 (TNF): 7.46
